Holding throughout (type): functional
The subject of one assay is Aspergillus niger. Kind of assay: Minimum inhibitory concentration against Aspergillus niger ATCC 16404.
A further assay has as its system Bacillus cereus. In words: Minimum inhibitory concentration against Bacillus cereus ATCC 10876. In outline:
(§1)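 Agar cup diffusion assay. Colonies from a fresh overnight culture were suspended in saline to 0.5 McFarland (10^8 CFU/mL). Mueller Hinton agar at 48 °C was seeded at 10^6 CFU/mL and poured, and holes were cut in it. Each hole received sample from a six-step dilution series between 0.25 and 125 µg/mL. After incubation, inhibition zone diameters were measured with an electronic caliper to estimate the MIC.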

A further assay deals with Candida albicans. In words: Minimum inhibitory concentration against Candida albicans ATCC 10231.
The subject of another assay is Clostridium perfringens. Kind of assay: Minimum inhibitory concentration against Clostridium perfringens KT 13. In outline:
(§2)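 MIC by agar cup diffusion. Colonies from fresh overnight culture were suspended in saline to 0.5 McFarland (10^8 CFU/mL), and molten Mueller Hinton agar at 48 °C was seeded at 10^6 CFU/mL and poured. Wells each received 200 µL of one of six dilutions spanning 0.25–125 µg/mL. After incubation, inhibition zone diameters were measured by caliper. Strains came from ATCC or in-house clinical isolates.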

Another assay deals with Corynebacterium xerosis. In words: Minimum inhibitory concentration against Corynebacterium xerosis NCTC 9755. The method in brief: as §1
Another assay has as its system Escherichia coli. In words: Minimum inhibitory concentration against Escherichia coli HA 44. In outline:
as §1

The subject of another assay is Micrococcus luteus. In words: Minimum inhibitory concentration against Micrococcus luteus ATCC 9341. In outline: as §1
A further assay has as its system Cutibacterium acnes. In words: Minimum inhibitory concentration against Propionibacterium acnes NCTC 737. In outline: as §1
Assay [1] concerns Staphylococcus aureus. In words: Minimum inhibitory concentration against Staphylococcus aureus ATCC 6538P. In outline:
as §1

For assay [2], the system named is Staphylococcus aureus. In words: Minimum inhibitory concentration against meticilline resistant Staphylococcus aureus CJ 232. The method in brief: as §2
In assay [3] the test system is Staphylococcus aureus. Kind of assay: Minimum inhibitory concentration against meticilline and fus resistant Staphylococcus aureus CJ 234. The method in brief: as §2
Assay [4] concerns Staphylococcus aureus. Kind of assay: Minimum inhibitory concentration against meticilline and rifampicin resistant Staphylococcus aureus CJ 234. In outline: as §2
The nature of assay [5]: Minimum inhibitory concentration against Saccharomyces cerevisiae ZZ 7.
Another assay deals with Streptococcus salivarius. Kind of assay: Minimum inhibitory concentration against Streptococcus salivarius EG 7 (gr.A). The method in brief:
(§3)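 Streptococcal MICs were estimated by agar cup diffusion in Mueller Hinton agar supplemented with 5% sheep blood. The agar was seeded at 48 °C with 10^6 CFU/mL from a saline suspension at 0.5 McFarland. Cut holes were filled from six dilutions spanning 0.25–125 µg/mL. After incubation, growth-inhibition zone diameters were read with an electronic caliper.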

Assay [6] deals with Streptococcus thermophilus. Kind of assay: Minimum inhibitory concentration against Streptococcus thermophilus EG 5. In outline:
as §3

For assay [7], the system named is Streptococcus equi subsp. zooepidemicus. In words: Minimum inhibitory concentration against Streptococcus zooepidermidis ED (gr.C). The method in brief:
as §3

Another assay concerns Enterococcus faecium. Kind of assay: Minimum inhibitory concentration against Streptococcus faecium EI 119. The method in brief:
as §3

Assay [8] deals with Staphylococcus epidermidis. In words: Minimum inhibitory concentration against Staphylococcus epidermidis ATCC 12228. In outline:
as §1

The next assay deals with Streptococcus pyogenes. Kind of assay: Minimum inhibitory concentration against Streptococcus pyogenes EC. The method in brief:
as §3

Assay [9] in a line: Minimum inhibitory concentration against Streptococcus. species EF 6. The following applies: Bacteria. In outline: as §3
In assay [10] the test system is Staphylococcus aureus. Kind of assay: Minimum inhibitory concentration against Staphylococcus aureus ATCC 29213. In outline: as §1
Assay [11] concerns Staphylococcus aureus. In words: Minimum inhibitory concentration against Staphylococcus aureus ATCC 2977. The method in brief:
as §2

Converted amounts (≈) assume the structure as drawn. Some results are limits rather than exact numbers.

For orientation: MIC means the smallest concentration in the dilution series that meets the test's criterion for growth inhibition. Read a low MIC as inhibition by little substance. `CC(=O)O[C@H]1C[C@@]2(C)[C@@H](CC(O)[C@H]3[C@@]4(C)CCC(O)C(C)[C@@H]4CC[C@]32C)/C1=C(\CCC=C(C)C)C(=O)O` (some centres not stated): the MIC was 16 µg/mL (≈ 31 µM) against Aspergillus niger; 4 µg/mL (≈ 7.74 µM) in the assay with Bacillus cereus; 16 µg/mL (≈ 31 µM) against Candida albicans; 16 µg/mL (≈ 31 µM) against Clostridium perfringens; 0.01 µg/mL (≈ 0.0194 µM) with Corynebacterium xerosis; over 125 µg/mL against Escherichia coli. The MIC against Micrococcus luteus was 1 µg/mL (≈ 1.94 µM); with Cutibacterium acnes, 0.003 µg/mL (≈ 0.00581 µM); against Staphylococcus aureus [1] it was 0.007 µg/mL (≈ 0.0135 µM); in the assay with Staphylococcus aureus [2] it was 0.015 µg/mL (≈ 0.029 µM); in the assay with Staphylococcus aureus [3], over 125 µg/mL; in the assay with Staphylococcus aureus [4], 0.006 µg/mL (≈ 0.0116 µM). Moreover, the MIC in assay [5] is 4 µg/mL (≈ 7.74 µM); in the assay with Streptococcus salivarius, 4 µg/mL (≈ 7.74 µM); in assay [6], 4 µg/mL (≈ 7.74 µM); in [7], 16 µg/mL (≈ 31 µM); with Enterococcus faecium, 0.01 µg/mL (≈ 0.0194 µM); in [8] it was 0.0007 µg/mL (≈ 0.00135 µM). Besides, the MIC against Streptococcus pyogenes worked out at 4 µg/mL (≈ 7.74 µM); in assay [9], 4 µg/mL (≈ 7.74 µM); in the assay on Staphylococcus aureus [10], 0.007 µg/mL (≈ 0.0135 µM); in the assay on Staphylococcus aureus [11], 0.006 µg/mL (≈ 0.0116 µM).
Take `CC(=O)O[C@H]1C[C@@]2(C)C(CC(O)[C@H]3[C@@]4(C)CCC(O)C(C)C4CC[C@@]32C)[C@@H]1[C@H](CCCC(C)C)C(=O)O` (some centres not stated): the MIC is 16 µg/mL (≈ 30.7 µM) in the assay on Aspergillus niger; over 125 µg/mL with Bacillus cereus; over 125 µg/mL in the assay with Candida albicans; over 125 µg/mL with Clostridium perfringens; 4 µg/mL (≈ 7.68 µM) against Corynebacterium xerosis; over 125 µg/mL in the assay with Escherichia coli. For the same compound, the MIC is over 125 µg/mL against Micrococcus luteus; 4 µg/mL (≈ 7.68 µM) with Cutibacterium acnes; 4 µg/mL (≈ 7.68 µM) against Staphylococcus aureus [1]; 4 µg/mL (≈ 7.68 µM) against Staphylococcus aureus [2]; over 125 µg/mL against Staphylococcus aureus [3]; 0.9 µg/mL (≈ 1.73 µM) in the assay on Staphylococcus aureus [4]. Besides, the MIC in assay [5] is over 125 µg/mL; in the assay with Streptococcus salivarius, over 125 µg/mL; in [6] it was over 125 µg/mL; in assay [7] it was over 125 µg/mL; against Enterococcus faecium, 16 µg/mL (≈ 30.7 µM); in assay [8], 3.8 µg/mL (≈ 7.3 µM). Moreover, the MIC against Streptococcus pyogenes is over 125 µg/mL; in assay [9] it was over 125 µg/mL; against Staphylococcus aureus [10] it was 2 µg/mL (≈ 3.84 µM); with Staphylococcus aureus [11] it was 4 µg/mL (≈ 7.68 µM).
On to `CC(=O)O[C@H]1C[C@@]2(C)C(CC(O)[C@H]3[C@@]4(C)CCC(O)C(C)C4CC[C@]32C)C1[C@H](CCC=C(C)C)C(=O)O` (some centres not stated), for which the minimal inhibitory concentration (MIC) was 64 µg/mL (≈ 123 µM) in the assay with Aspergillus niger; 1 µg/mL (≈ 1.93 µM) with Bacillus cereus; 64 µg/mL (≈ 123 µM) against Candida albicans; 16 µg/mL (≈ 30.8 µM) in the assay with Clostridium perfringens; 0.03 µg/mL (≈ 0.0578 µM) against Corynebacterium xerosis; over 125 µg/mL against Escherichia coli. The MIC is 1 µg/mL (≈ 1.93 µM) in the assay on Micrococcus luteus; 0.03 µg/mL (≈ 0.0578 µM) with Cutibacterium acnes; 0.012 µg/mL (≈ 0.0231 µM) in the assay on Staphylococcus aureus [1]; 0.03 µg/mL (≈ 0.0578 µM) in the assay with Staphylococcus aureus [2]; over 125 µg/mL with Staphylococcus aureus [3]; 0.03 µg/mL (≈ 0.0578 µM) with Staphylococcus aureus [4]. Moreover, the MIC in [5] stood at 4 µg/mL (≈ 7.71 µM); against Streptococcus salivarius it was 4 µg/mL (≈ 7.71 µM); in [6], 16 µg/mL (≈ 30.8 µM); in assay [7] it was 16 µg/mL (≈ 30.8 µM); in the assay with Enterococcus faecium it was 0.025 µg/mL (≈ 0.0482 µM); in assay [8], 0.01 µg/mL (≈ 0.0193 µM). The MIC came out at 16 µg/mL (≈ 30.8 µM) against Streptococcus pyogenes, 4 µg/mL (≈ 7.71 µM) in assay [9], 0.01 µg/mL (≈ 0.0193 µM) in the assay on Staphylococcus aureus [10] and 0.03 µg/mL (≈ 0.0578 µM) with Staphylococcus aureus [11].
Take `CC(=O)O[C@H]1C[C@@]2(C)C(CC(O)[C@H]3[C@@]4(C)CCC(O)C(C)C4CC[C@@]32C)C1[C@@H](CCC=C(C)C)C(=O)O` (some centres not stated): the MIC against Bacillus cereus, in the assay with Candida albicans, against Clostridium perfringens, in the assay with Corynebacterium xerosis, against Escherichia coli and with Micrococcus luteus was over 125 µg/mL each time. The MIC against Cutibacterium acnes is 4 µg/mL (≈ 7.71 µM); with Staphylococcus aureus [1] it was over 125 µg/mL; in the assay on Staphylococcus aureus [2], over 125 µg/mL; in the assay on Staphylococcus aureus [3], over 125 µg/mL; in the assay with Staphylococcus aureus [4] it was over 125 µg/mL; in assay [5], over 125 µg/mL. The MIC (with Streptococcus salivarius; in [6]; in assay [7]; against Enterococcus faecium; in assay [8]; in the assay with Streptococcus pyogenes) was over 125 µg/mL each time. Also, the MIC (in assay [9]; against Staphylococcus aureus [10]; against Staphylococcus aureus [11]) was over 125 µg/mL throughout.

The values above are taken from ChEMBL document CHEMBL1134596, “Synthesis and conformational analysis of fusidic acid side chain derivatives in relation to antibacterial activity” (2001).
